# Published values from different studies.
# Tspo: Translocator protein (Tspo, Rattus norvegicus, UniProt P16257)
# ADRA1A: Alpha-1A adrenergic receptor (ADRA1A, Homo sapiens, UniProt P35348)
# HRH2: Histamine H2 receptor (HRH2, Homo sapiens, UniProt P25021)
SMILES,target,test,Ki [µM]
CCNc1nc(C#Cc2ccccc2)nc2c1ncn2[C@H]1[C@H](O)[C@H](O)[C@@H]2C[C@@H]21,Tspo,"ligand displacement, radioligand",> 10
CCCCN1CCC(COC(=O)c2ccc(N)c(OCF)c2)CC1,ADRA1A,"cell-free assay, radioligand",> 10
CNC(=O)[C@@]12C[C@@H]1[C@@H](n1cnc3c(NC)nc(C#Cc4ccc(F)c(F)c4)nc31)[C@H](O)[C@@H]2O,Tspo,"ligand displacement, radioligand",> 10
CC1=C(/C=C/C(C)=C/C=C/C(C)=C/c2cc(/C=C/C=C(C)/C=C/C3=C(C)CCCC3(C)C)cc[n+]2CCO)C(C)(C)CCC1,"Sterol 26-hydroxylase, mitochondrial (CYP27A1, Homo sapiens, UniProt Q02318)","enzyme activity, inhibitor",2.9
CNC(=O)[C@@]12C[C@@H]1[C@@H](n1cnc3c(NC)nc(C#Cc4ccc(Br)s4)nc31)[C@H](O)[C@@H]2O,Tspo,"ligand displacement, radioligand",> 10
O=C(c1cccc(/N=N/c2cccc(OCCCN3CCCCC3)c2)c1)N1CCCC1,HRH2,"ligand displacement, radioligand",> 10
O=C1c2ccccc2CCN1CCCCN1CCN(c2ccccn2)CC1,ADRA1A,"ligand displacement, radioligand",0.555
CNC(=O)[C@@]12C[C@@H]1[C@@H](n1cnc3c(NC)nc(C#Cc4ccc(Cl)s4)nc31)[C@H](O)[C@@H]2O,Tspo,"cell-free assay, radioligand",0.859
CNc1nc(C#Cc2ccc(Cl)s2)nc2c1ncn2[C@@H]1O[C@H](C(=O)OC)[C@@H](O)[C@H]1O,Tspo,"ligand displacement, radioligand",> 10
CC[Si](C#Cc1ccc2c(c1)C=C([N+](=O)[O-])C(C(F)(F)F)O2)(CC)CC (stereo not shown),Tspo,"cell-free assay, radioligand",0.5
CNc1nc2cc(OCCCCN3CCC(c4cccc(Cl)c4Cl)CC3)ccc2s1,HRH2,"ligand displacement, radioligand",0.33
O=C1c2ccccc2CCN1CCCCN1CCN(c2cccc(Cl)c2Cl)CC1,ADRA1A,"ligand displacement, radioligand",0.117
Cc1nc2cc(OCCCCN3CCN(c4cccc(Cl)c4Cl)CC3)ccc2s1,HRH2,"ligand displacement, radioligand",0.68
O[C@@H]1[C@H](O)[C@@H]2C[C@@H]2[C@H]1n1cnc2c(NCc3cccc(Cl)c3)ncnc21,Tspo,"ligand displacement, radioligand",> 10
CN1CC(Oc2cnc(C#N)cc2-c2ccn3nc(NC(=O)C4CC4)cc3c2)C1,"Receptor-interacting serine/threonine-protein kinase 2 (RIPK2, Homo sapiens, UniProt O43353)","enzyme activity, inhibitor",0.095
OCCCN1CC[C@@H]2C[C@H]1c1cc(-c3ccc(C(F)(F)F)cc3)ccc12,ADRA1A,"ligand displacement, radioligand",1.99
